Active and inactive are the calls of the source. The calls are words filed in the database; no cut-off is given here.

For experiment [1], the target named is T1, Neuronal acetylcholine receptor; alpha4/beta2 (Homo sapiens, UniProt P17787+P43681). Put plainly: Agonist activity at human nAChR alpha4beta2 expressed in HEK ts201 cells assessed as increase in calcium mobilization at 30 uM measured every 1.5 sec by fluorescence analysis. Type of experiment: functional, cell-based. In general terms: Calcium assays in cells follow changes in intracellular calcium, usually with a dye or a luminescent sensor.
T1 sequence (P17787 whole entry): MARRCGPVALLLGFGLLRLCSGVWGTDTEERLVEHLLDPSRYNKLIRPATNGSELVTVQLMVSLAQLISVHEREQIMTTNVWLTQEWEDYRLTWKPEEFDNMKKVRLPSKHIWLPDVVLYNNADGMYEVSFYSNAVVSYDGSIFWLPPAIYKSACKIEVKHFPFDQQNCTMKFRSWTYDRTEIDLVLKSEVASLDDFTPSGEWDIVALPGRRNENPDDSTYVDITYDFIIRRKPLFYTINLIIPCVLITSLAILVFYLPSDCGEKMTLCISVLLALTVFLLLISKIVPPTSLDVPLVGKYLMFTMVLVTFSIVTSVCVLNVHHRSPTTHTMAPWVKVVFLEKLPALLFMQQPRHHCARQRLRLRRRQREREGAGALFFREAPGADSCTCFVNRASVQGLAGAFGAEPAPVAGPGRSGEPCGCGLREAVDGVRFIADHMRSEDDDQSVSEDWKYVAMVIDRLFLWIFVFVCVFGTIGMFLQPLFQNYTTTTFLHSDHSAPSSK
T1 sequence (P43681 whole entry): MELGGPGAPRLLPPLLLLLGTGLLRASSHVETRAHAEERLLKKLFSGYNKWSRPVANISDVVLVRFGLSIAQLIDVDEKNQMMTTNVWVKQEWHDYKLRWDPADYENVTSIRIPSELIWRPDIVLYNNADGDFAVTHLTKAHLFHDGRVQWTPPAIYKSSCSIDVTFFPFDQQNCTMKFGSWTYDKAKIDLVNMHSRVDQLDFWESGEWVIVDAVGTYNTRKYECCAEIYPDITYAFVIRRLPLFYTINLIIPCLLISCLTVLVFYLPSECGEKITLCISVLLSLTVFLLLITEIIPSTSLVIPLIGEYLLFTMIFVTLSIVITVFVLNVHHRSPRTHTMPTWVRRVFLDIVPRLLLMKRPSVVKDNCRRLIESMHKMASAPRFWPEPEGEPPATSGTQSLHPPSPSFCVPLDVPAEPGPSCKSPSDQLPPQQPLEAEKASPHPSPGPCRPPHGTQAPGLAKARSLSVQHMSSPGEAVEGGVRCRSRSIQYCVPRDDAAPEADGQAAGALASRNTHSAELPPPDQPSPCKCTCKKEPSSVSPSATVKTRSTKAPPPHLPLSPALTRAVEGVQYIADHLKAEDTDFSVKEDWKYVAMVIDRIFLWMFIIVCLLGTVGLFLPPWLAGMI

The target in experiment [2] is T2, Neuronal acetylcholine receptor; alpha3/beta4 (Homo sapiens, UniProt P30926+P32297). Briefly: Negative allosteric modulation of human nAChR alpha3beta4 expressed in HEK ts201 cells assessed as inhibition of epibatidine-induced calcium mobilization measured every 1.5 sec by fluorescence analysis. Type of experiment: cell-based. The gist of the method: (§1)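 HEK ts201 cells stably expressing human α4β2 or α3β4 nAChRs were plated on poly-L-ornithine-coated wells at 2.0–2.3 × 10^5 cells/well and used ~24 h later. They were washed with HEPES-buffered Krebs and loaded with 50% Calcium 5 NW dye for 1 h at 24 °C in the dark. Test compound was given at 6 concentrations across 0.1–100 µM, with final DMSO 1% at the top concentration. The agonist was 1 µM epibatidine, and fluorescence (ex 485/em 525 nm) was read every ~1.5 s.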
T2 sequence (P30926 whole entry): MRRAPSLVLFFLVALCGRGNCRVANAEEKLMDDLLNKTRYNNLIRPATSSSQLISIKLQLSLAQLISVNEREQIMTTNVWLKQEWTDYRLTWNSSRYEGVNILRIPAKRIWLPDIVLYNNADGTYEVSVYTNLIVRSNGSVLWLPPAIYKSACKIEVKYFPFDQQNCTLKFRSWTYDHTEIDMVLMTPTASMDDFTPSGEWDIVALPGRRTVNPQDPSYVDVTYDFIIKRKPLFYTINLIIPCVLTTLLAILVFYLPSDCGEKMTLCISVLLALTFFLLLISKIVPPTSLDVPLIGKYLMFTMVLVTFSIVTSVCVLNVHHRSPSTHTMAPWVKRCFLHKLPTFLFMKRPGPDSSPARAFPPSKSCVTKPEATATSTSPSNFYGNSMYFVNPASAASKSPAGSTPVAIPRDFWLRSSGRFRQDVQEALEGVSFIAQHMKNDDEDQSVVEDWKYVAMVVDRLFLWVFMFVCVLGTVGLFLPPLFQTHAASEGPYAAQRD
T2 sequence (P32297 whole entry): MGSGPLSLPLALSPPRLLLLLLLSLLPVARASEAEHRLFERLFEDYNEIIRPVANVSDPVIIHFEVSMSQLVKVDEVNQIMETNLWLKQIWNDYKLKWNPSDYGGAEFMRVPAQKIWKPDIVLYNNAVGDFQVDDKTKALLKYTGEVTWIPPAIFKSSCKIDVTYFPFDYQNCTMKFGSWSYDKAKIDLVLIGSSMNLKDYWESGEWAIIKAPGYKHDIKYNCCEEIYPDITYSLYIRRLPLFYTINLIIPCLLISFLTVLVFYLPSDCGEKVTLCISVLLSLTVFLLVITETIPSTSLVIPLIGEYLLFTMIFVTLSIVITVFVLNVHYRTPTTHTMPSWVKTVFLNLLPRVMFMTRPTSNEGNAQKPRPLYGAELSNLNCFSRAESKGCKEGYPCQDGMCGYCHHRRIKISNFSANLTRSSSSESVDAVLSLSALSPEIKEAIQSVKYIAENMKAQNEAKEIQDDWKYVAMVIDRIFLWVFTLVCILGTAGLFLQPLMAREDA

For experiment [3], the target named is T2, Neuronal acetylcholine receptor; alpha3/beta4. Briefly: Agonist activity at human nAChR alpha3beta4 expressed in HEK ts201 cells assessed as increase in calcium mobilization at 30 uM measured every 1.5 sec by fluorescence analysis. Type of experiment: functional, cell-based.
The target in experiment [4] is T1, Neuronal acetylcholine receptor; alpha4/beta2. Put plainly: Negative allosteric modulation of human nAChR alpha4beta2 expressed in HEK ts201 cells assessed as decrease in epibatidine-induced calcium mobilization up to 100 uM measured every 1.5 sec by fluorescence analysis. Type of experiment: cell-based. The gist of the method: as §1
Experiment [5] has the same target. Briefly: Negative allosteric modulation of human nAChR alpha4beta2 expressed in HEK ts201 cells assessed as inhibition of epibatidine-induced calcium mobilization measured every 1.5 sec by fluorescence analysis. The format is cell-based. The gist of the method: as §1
Experiment [6] addresses T2, Neuronal acetylcholine receptor; alpha3/beta4. Put plainly: Negative allosteric modulation of human nAChR alpha3beta4 expressed in HEK ts201 cells assessed as decrease in epibatidine-induced calcium mobilization up to 100 uM measured every 1.5 sec by fluorescence analysis. Type of experiment: cell-based. The gist of the method: as §1
Experiment [7] has the same target. Put plainly: Noncompetitive inhibition of human nAChR alpha3beta4 expressed in HEK ts201 cells assessed as inhibition of epibatidine-induced calcium mobilization at 30 uM measured every 1.5 sec by fluorescence analysis. The format is cell-based. Summed up: (§2)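 Epibatidine concentration-response curves were run with and without 30 µM modulator in HEK ts201 cells expressing human α4β2 or α3β4 nAChRs. Cells were loaded with Calcium 5 NW dye for 1 h at 24 °C in HEPES-buffered Krebs, and fluorescence (ex 485/em 525 nm) was monitored every ~1.5 s.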

Experiment [8] concerns the target T1, Neuronal acetylcholine receptor; alpha4/beta2. Put plainly: Noncompetitive inhibition of human nAChR alpha4beta2 expressed in HEK ts201 cells assessed as inhibition of epibatidine-induced calcium mobilization at 30 uM measured every 1.5 sec by fluorescence analysis. Type of experiment: cell-based. Summed up: as §2
The target is the same in experiment [9]. Briefly: Relative selectivity, ratio of IC50 for human nAChR alpha3beta4 expressed in HEK ts201 cells to IC50 for human nAChR alpha4beta2 expressed in HEK ts201 cells. Type of experiment: cell-based.
Experiment [10] addresses T2, Neuronal acetylcholine receptor; alpha3/beta4. Briefly: Negative allosteric modulation of human nAChR alpha3beta4 expressed in HEK ts201 cells assessed as inhibition of epibatidine-induced calcium mobilization at 0.1 to 100 uM measured every 1.5 sec by fluorescence analysis. The format is cell-based. The gist of the method:
as §1

In experiment [11] the target is T1, Neuronal acetylcholine receptor; alpha4/beta2. Put plainly: Negative allosteric modulation of human nAChR alpha4beta2 expressed in HEK ts201 cells assessed as inhibition of epibatidine-induced calcium mobilization at 0.1 to 100 uM measured every 1.5 sec by fluorescence analysis. The format is cell-based. Summed up:
as §1

The IC50 is the concentration needed to halve the response being measured. Regarding `COc1ccc(NC(=O)CN2CCN(S(=O)(=O)c3cccnc3)CC2)cc1`, the outcome in experiment [1] and in [3] was inactive. The concentration for half-maximal inhibition (IC50) in [2] was 95 µM; in [4], more than 100 µM.
Consider `O=C(CN1CCN(S(=O)(=O)c2ccccc2)CC1)Nc1ccccc1`, for which the result in [1] and in experiment [3] was inactive. Besides, the IC50 stood at 16.4 µM in experiment [2] and 9.6 µM in experiment [5].
Consider `COc1ccc(NC(=O)CN2CCN(S(=O)(=O)c3ccc(F)cc3)CC2)cc1`, for which the result in experiment [1] and in experiment [3] was inactive.
Regarding `COc1ccc(S(=O)(=O)N2CCN(CC(=O)Nc3ccccc3F)CC2)cc1`, the outcome in experiment [1] and in experiment [3] was inactive. In addition, the concentration for half-maximal inhibition (IC50) in experiment [2] was 15.4 µM; in experiment [5] it was 13.4 µM.
With `O=C(CN1CCN(S(=O)(=O)c2ccccc2F)CC1)Oc1ccccc1-c1ccccc1`, the outcome in [1] and in experiment [3] was inactive. Further, the IC50 in experiment [2] came out at 23.5 µM; in [5] it was 20.9 µM.
Turning to `O=C(CN1CCN(S(=O)(=O)c2ccc(F)cc2)CC1)Nc1ccc2[nH]ncc2c1`, the result in experiment [1] and in experiment [3] was inactive.
Consider `O=C(CN1CCN(S(=O)(=O)c2cccnc2)CC1)Nc1ccn[nH]1`, for which the half-maximal inhibitory concentration (IC50) in [5] was 83 µM; in [6], more than 100 µM.
Turning to `O=C(CN1CCN(S(=O)(=O)c2ccc(F)cc2)CC1)Nc1ccccc1F`, the outcome in experiment [1] and in experiment [3] was inactive. Moreover, the inhibition result in experiment [7] and in experiment [8] was “Active” throughout.
With `COc1ccc(NC(=O)CN2CCN(S(=O)(=O)c3ccccc3F)CC2)cc1`, the result in [1] and in [3] was inactive. The Ratio IC50 in [9] amounted to 1.1. For the same compound, the values for the IC50 in experiment [2] and in experiment [5] were 19.1 µM and 17.1 µM, respectively.
For `O=C(CN1CCN(S(=O)(=O)c2ccc(F)cc2)CC1)Oc1ccccc1-c1ccccc1`, the outcome in experiment [1] and in [3] was inactive. Also, the IC50 in experiment [2] came out at 23.8 µM; in [5], 12.2 µM.
Turning to `O=C(CN1CCN(S(=O)(=O)c2cccnc2)CC1)Nc1ccccc1F`, the result in [1] and in experiment [3] was inactive. The figures for the IC50 in experiment [2] and in [5] were 49.6 µM and 20.3 µM, respectively.
Turning to `O=S(=O)(c1ccc(F)cc1)N1CCNCC1`, the result in experiment [10] and in [11] was inactive.
For the compound `O=C(CN1CCN(S(=O)(=O)c2ccccc2F)CC1)Nc1ccn[nH]1`, the half-maximal inhibitory concentration (IC50) in experiment [4] and in [6] was more than 100 µM throughout.
Regarding `O=C(CN1CCN(S(=O)(=O)c2ccccc2)CC1)Nc1ccccc1F`, the result in experiment [1] and in [3] was inactive. Besides, the IC50 worked out at 4.6 µM in [2] and 4.1 µM in experiment [5].
`COc1ccc(S(=O)(=O)N2CCN(CC(=O)Nc3ccc(F)cc3)CC2)cc1`: the result in experiment [1] and in experiment [3] was inactive. Besides, the IC50 was 17.1 µM in experiment [2] and 23.6 µM in [5].
Take `COC(=O)c1ccc(NC(=O)CN2CCN(S(=O)(=O)c3ccccc3F)CC2)cc1`: the outcome in [1] and in experiment [3] was inactive. Besides, the 50% inhibitory concentration (IC50) in experiment [2] stood at 11.2 µM; in [5] it was 12.4 µM.
For the compound `O=C(CN1CCN(S(=O)(=O)c2ccccc2F)CC1)Nc1ccccc1F`, the outcome in experiment [1] and in experiment [3] was inactive. The Ratio IC50 in experiment [9] amounted to 12.
For `O=C(CN1CCN(S(=O)(=O)c2cccnc2)CC1)Nc1cc[nH]n1`, the result in experiment [1] and in experiment [3] was inactive.
`O=C(CN1CCN(S(=O)(=O)c2ccc(F)cc2)CC1)Nc1ccccc1`: the result in experiment [1] and in [3] was inactive.
`O=C(CN1CCN(S(=O)(=O)c2ccc(F)cc2)CC1)Nc1ccc(F)cc1`: the outcome in [1] and in [3] was inactive.
Turning to `O=C(CN1CCN(S(=O)(=O)c2ccccc2F)CC1)Nc1ccc(F)cc1`, the result in [1] and in experiment [3] was inactive. The IC50 in experiment [2] is 13.6 µM; in experiment [5] it was 8 µM.
For the compound `O=C(CN1CCN(S(=O)(=O)c2ccccc2F)CC1)Nc1cc[nH]n1`, the result in experiment [1] and in [3] was inactive.
Turning to `O=C(CN1CCN(S(=O)(=O)c2ccc(F)cc2)CC1)Nc1cc[nH]n1`, the outcome in experiment [1] and in experiment [3] was inactive.
Regarding `O=C(CN1CCN(S(=O)(=O)c2ccccc2F)CC1)Nc1ccc(C(=O)O)cc1`, the result in experiment [1] and in experiment [3] was inactive. For the same compound, the 50% inhibitory concentration (IC50) in experiment [4] and in [6] was more than 100 µM each time.
